Publication PMC11069345 (Bioorganic chemistry, 2024)
Like-named read-outs stand apart in the source and are kept apart here. Values belong to the compound of their own block, whether it stands above or below them.

Key:
ABCC1 (MRP1) [1] = molecular target: T1, ABCC1 (MRP1) (Homo sapiens, UniProt P33527); assay: Transport inhibition assay: calcein-AM in BHK21-ABCC1 cells, flow cytometry; conditions: for Inhibition (% ± SD) ABCC1 (MRP1) 10 μM: 10 μM compound; for Inhibition (% ± SD) ABCC1 (MRP1) 10 μM / Inhibition (% ± SD) ABCC1 (MRP1) 50 μM: calcein-AM 0.15 μM, relative to verapamil 30 μM (100%); for Inhibition (% ± SD) ABCC1 (MRP1) 50 μM: 50 μM compound
ABCG2 (BCRP) [2] = molecular target: T2, ABCG2 (BCRP) (Homo sapiens, UniProt Q9UNQ0); conditions: for Inhibition (% ± SD) ABCG2 (BCRP) 10 μM: 10 μM compound; for Inhibition (% ± SD) ABCG2 (BCRP) 10 μM / Inhibition (% ± SD) ABCG2 (BCRP) 50 μM: mitoxantrone 5 μM, 30 min, relative to Ko143 0.5 μM (100%); for Inhibition (% ± SD) ABCG2 (BCRP) 50 μM: 50 μM compound
T2 sequence (Q9UNQ0 1-655): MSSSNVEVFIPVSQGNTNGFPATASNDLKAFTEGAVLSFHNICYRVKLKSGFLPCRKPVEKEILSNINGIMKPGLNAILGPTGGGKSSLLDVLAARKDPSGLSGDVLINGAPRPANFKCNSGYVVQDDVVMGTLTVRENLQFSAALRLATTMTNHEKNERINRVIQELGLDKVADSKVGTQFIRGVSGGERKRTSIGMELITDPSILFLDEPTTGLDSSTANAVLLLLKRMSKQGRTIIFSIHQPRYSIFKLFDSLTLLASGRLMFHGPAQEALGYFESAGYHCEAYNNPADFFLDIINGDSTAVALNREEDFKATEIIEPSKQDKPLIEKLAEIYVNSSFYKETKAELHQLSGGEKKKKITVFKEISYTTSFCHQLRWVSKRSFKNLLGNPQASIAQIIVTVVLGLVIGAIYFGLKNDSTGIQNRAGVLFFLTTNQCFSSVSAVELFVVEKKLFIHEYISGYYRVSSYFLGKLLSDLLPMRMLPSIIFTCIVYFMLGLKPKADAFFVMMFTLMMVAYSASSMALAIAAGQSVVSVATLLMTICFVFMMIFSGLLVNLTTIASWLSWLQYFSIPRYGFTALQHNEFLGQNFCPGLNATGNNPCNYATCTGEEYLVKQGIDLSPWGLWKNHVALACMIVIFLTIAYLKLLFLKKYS

ABCB1 (P-gp) [3] = molecular target: T3, ABCB1 (P-gp) (Homo sapiens, UniProt P08183); assay: Transport inhibition assay: rhodamine 123 in NIH3T3-ABCB1 cells, flow cytometry; conditions: for Inhibition (% ± SD) ABCB1 (P-gp) 10 μM: 10 μM compound; for Inhibition (% ± SD) ABCB1 (P-gp) 10 μM / Inhibition (% ± SD) ABCB1 (P-gp) 50 μM: rhodamine 123 5 μM, relative to GF120918 0.5 μM (100%); for Inhibition (% ± SD) ABCB1 (P-gp) 50 μM: 50 μM compound
[4] = test system: HEK293 and HEK293-ABCG2 cells; assay: Cell viability MTT assay, 72 h; format: cell-based, human
Summary of the method: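 Parental HEK293 and HEK293-ABCG2 cells were seeded at 1.5×10^4 cells/well, left overnight, then exposed to test compound at 0.19–100 μM for 72 h at 37 °C under 5% CO2. Medium was replaced with 0.5 mg mL−1 MTT for 4 h. Formazan was dissolved in DMSO/ethanol (1:1) and absorbance read at 570 nm.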

ABCG2 [5] = molecular target: T4, ABCG2 (Homo sapiens, UniProt Q9UNQ0); format: biochemical
T4 sequence (Q9UNQ0 1-655): T2 sequence (Q9UNQ0 1-655)

ABCB1 (P-gp) [6] = molecular target: T3, ABCB1 (P-gp)
ABCG2 mRNA expression = assay: mRNA expression levels by qPCR in HEK293-ABCG2 cells; format: cell-based, human; conditions: 50 μM, 72 h
ABCG2 (BCRP) [7] = molecular target: T2, ABCG2 (BCRP)
HEK293-ABCG2 cells = assay: Chemosensitization assay, co-treatment with SN-38, MTT, 72 h; format: cell-based, human; conditions: co-treatment with SN-38 0.05 μM, 11 at saturating concentration, Ko143 at 0.5 μM
ABCC1 (MRP1) [8] = molecular target: T1, ABCC1 (MRP1)
[9] = cited from earlier work
ABCG2 [10] = molecular target: T4, ABCG2; conditions: cited from earlier work
[11] = human, probe mitoxantrone (5 μM)

T1 sequence (P33527 whole entry): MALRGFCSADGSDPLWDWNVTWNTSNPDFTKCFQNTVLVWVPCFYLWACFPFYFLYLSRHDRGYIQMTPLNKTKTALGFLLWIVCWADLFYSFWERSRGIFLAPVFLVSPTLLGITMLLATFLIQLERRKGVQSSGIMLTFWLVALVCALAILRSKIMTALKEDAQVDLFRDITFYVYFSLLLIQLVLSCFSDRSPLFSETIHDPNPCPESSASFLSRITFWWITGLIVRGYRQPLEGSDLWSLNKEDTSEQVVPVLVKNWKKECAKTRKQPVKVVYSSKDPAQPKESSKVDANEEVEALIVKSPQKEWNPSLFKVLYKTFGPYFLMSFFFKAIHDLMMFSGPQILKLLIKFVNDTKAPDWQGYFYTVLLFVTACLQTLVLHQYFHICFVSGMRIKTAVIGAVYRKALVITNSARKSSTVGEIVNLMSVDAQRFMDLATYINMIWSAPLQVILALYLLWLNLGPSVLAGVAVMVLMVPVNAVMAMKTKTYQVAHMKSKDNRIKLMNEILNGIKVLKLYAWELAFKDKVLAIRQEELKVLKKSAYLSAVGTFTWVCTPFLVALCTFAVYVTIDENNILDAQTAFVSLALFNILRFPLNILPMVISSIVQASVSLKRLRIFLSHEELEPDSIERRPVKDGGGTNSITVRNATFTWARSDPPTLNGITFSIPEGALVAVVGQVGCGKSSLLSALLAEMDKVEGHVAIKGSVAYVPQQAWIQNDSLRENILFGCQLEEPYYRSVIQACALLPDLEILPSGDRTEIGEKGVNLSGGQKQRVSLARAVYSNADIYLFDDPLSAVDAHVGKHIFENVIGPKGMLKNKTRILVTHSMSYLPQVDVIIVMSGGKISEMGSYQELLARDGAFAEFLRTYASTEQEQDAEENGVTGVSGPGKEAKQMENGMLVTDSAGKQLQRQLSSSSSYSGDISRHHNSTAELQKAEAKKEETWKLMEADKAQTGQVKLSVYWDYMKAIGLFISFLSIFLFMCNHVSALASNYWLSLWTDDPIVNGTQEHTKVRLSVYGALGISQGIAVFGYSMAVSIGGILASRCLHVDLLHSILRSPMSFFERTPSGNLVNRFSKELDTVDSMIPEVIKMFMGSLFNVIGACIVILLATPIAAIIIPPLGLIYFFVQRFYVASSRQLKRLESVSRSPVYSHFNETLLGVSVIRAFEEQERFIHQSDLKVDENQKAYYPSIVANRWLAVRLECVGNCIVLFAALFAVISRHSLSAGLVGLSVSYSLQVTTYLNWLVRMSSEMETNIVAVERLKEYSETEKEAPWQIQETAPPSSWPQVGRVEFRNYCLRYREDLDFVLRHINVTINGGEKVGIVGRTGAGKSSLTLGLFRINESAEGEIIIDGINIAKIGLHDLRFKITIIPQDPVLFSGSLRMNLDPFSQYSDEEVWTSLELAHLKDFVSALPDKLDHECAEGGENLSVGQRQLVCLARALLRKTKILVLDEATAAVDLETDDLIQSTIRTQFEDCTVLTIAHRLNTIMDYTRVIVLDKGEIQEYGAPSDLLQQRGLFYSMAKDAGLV
T3 sequence (P08183 whole entry): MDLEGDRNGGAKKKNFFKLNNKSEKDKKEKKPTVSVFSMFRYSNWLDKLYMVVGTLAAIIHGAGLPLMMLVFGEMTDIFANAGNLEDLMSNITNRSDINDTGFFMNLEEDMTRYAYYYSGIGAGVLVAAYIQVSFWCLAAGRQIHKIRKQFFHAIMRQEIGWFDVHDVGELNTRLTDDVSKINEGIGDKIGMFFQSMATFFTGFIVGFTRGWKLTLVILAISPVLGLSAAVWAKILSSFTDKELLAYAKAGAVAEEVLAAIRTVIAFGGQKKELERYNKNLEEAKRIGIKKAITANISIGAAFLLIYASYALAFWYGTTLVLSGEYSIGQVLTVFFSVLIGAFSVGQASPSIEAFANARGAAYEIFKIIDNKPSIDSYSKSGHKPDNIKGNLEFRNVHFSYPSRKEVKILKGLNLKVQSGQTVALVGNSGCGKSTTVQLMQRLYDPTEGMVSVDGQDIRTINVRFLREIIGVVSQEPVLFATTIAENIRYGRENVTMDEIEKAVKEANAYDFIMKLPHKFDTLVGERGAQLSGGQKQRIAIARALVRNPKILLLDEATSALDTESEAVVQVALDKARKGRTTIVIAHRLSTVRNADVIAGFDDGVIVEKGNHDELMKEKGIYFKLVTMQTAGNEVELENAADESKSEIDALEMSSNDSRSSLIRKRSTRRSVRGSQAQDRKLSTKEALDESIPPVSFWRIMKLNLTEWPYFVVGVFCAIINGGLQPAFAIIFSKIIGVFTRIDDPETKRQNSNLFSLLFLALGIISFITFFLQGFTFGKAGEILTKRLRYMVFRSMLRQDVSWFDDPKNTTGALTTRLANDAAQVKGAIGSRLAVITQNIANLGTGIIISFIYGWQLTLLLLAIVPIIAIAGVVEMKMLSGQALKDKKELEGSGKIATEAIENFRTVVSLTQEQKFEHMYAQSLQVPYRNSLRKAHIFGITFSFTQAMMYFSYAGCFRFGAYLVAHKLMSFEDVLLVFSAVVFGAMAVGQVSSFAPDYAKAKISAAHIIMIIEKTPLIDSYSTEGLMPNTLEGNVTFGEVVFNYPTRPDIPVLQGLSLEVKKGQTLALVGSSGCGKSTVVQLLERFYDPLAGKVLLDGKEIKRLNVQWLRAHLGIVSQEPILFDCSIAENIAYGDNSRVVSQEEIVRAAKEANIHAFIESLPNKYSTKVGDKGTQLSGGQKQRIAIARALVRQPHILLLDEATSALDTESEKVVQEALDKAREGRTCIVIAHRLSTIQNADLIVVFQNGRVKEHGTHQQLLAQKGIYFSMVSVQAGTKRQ

SMILES: CCCc1ccc(O)c(-c2cc(CCC)ccc2OC)c1 [Compound 15]
- Inhibition (% ± SD) ABCC1 (MRP1) 10 μM (ABCC1 (MRP1) [1]): 4.3 ± 3.9%
- Inhibition (% ± SD) ABCC1 (MRP1) 50 μM (ABCC1 (MRP1) [1]): 5.8 ± 4.1%
- Inhibition (% ± SD) ABCG2 (BCRP) 10 μM (ABCG2 (BCRP) [2]): 1.1 ± 5.4%
- Inhibition (% ± SD) ABCG2 (BCRP) 50 μM (ABCG2 (BCRP) [2]): 20.4 ± 1.7%
- Inhibition (% ± SD) ABCB1 (P-gp) 10 μM (ABCB1 (P-gp) [3]): 0.2 ± 0.8%
- Inhibition (% ± SD) ABCB1 (P-gp) 50 μM (ABCB1 (P-gp) [3]): 2.0 ± 1.9%

- inhibition at 30 min, 10 μM (ABCC1 (MRP1) [1]; probe calcein-AM (0.15 μM)): 2.9 ± 4.3%
- inhibition at 30 min, 50 μM (ABCC1 (MRP1) [1]; probe calcein-AM (0.15 μM)): 4.7 ± 6.4%
- inhibition at 30 min, 10 μM (ABCB1 (P-gp) [3]; probe rhodamine 123 (5 μM)): 1.1 ± 4.6%
- inhibition at 30 min, 50 μM (ABCB1 (P-gp) [3]; probe rhodamine 123 (5 μM)): -1.2 ± 1.8%
SMILES: C=CCc1ccc(OC)c(-c2cc(CC=C)cc(O)c2O)c1 [Compound 13, 5,5’-diallyl-2’-methoxy-[1,1’-biphenyl]-2,3-diol]
- inhibition at 30 min, 10 μM (ABCG2 (BCRP) [2]; [11]): 4 ± 4.4%
- inhibition at 30 min, 50 μM (ABCG2 (BCRP) [2]; [11]): 19.5 ± 4.4%

- Stimulation of ABCG2 ATPase activity (ABCG2 [5]): ~ 60%
- Inhibition of ABCG2 ATPase activity (ABCG2 [5]; 50 µM): ~ 30%
- Inhibition (% ± SD) ABCB1 (P-gp) 10 μM (ABCB1 (P-gp) [6]): −0.7 ± 1.2%
- Inhibition (% ± SD) ABCB1 (P-gp) 50 μM (ABCB1 (P-gp) [6]): 2.8 ± 3.8%
- Extent of ABCG2 inhibition (partial or complete inhibitor) (ABCG2 (BCRP) [7]): complete ABCG2 inhibitor
- IC50 (ABCG2 (BCRP) [7]): 9.5 µM
- Inhibition (% ± SD) ABCG2 (BCRP) 10 μM (ABCG2 (BCRP) [7]): 62.0 ± 11.9%
- Type of inhibition (Lineweaver-Burk plot) (ABCG2 (BCRP) [7]): mixed type of inhibition
- Inhibition (% ± SD) ABCC1 (MRP1) 10 μM (ABCC1 (MRP1) [8]): 4.9 ± 7.0%
- Inhibition (% ± SD) ABCC1 (MRP1) 50 μM (ABCC1 (MRP1) [8]): 11.5 ± 5.8%
SMILES: C=CCc1ccc(O)c(-c2cc(CC=C)ccc2OC)c1 [Compound 11]
- Concentration with cytotoxic effect ([4]; 0.19 – 100 μM tested, HEK293 and HEK293-ABCG2): > 100 µM
- IG50 (concentration that reduces 50% of the cell viability) ([4]; estimated): > 100 µM
- Effect on mRNA ABCG2 expression levels (ABCG2 mRNA expression): did not significantly affect the transcriptional levels of ABCG2
- Reversion of ABCG2-mediated resistance to SN-38 (cell viability) (HEK293-ABCG2 cells): completely revert the MDR phenotype mediated by ABCG2

SMILES: COc1ccc2c3c([nH]c2c1)[C@H](CC(C)C)N1C(=O)[C@H](CCC(=O)OC(C)(C)C)NC(=O)[C@@H]1C3 [Ko143, reference compound]
- IG50 (cytotoxicity) [9]: 18 to 34 µM
- Reversion of ABCG2-mediated resistance to SN-38 (cell viability) (HEK293-ABCG2 cells): same percentage of cell viability as the observed for HEK293 cells exposed to SN-38 alone

- Inhibition (% ± SD) ABCB1 (P-gp) 10 μM (ABCB1 (P-gp) [6]): −1.1 ± 1.5%
- Inhibition (% ± SD) ABCB1 (P-gp) 50 μM (ABCB1 (P-gp) [6]): −0.5 ± 2.1%
- Inhibition (% ± SD) ABCG2 (BCRP) 10 μM (ABCG2 (BCRP) [7]): 5.9 ± 10.9%
- Inhibition (% ± SD) ABCG2 (BCRP) 50 μM (ABCG2 (BCRP) [7]): 32.8 ± 5.5%
- Inhibition (% ± SD) ABCC1 (MRP1) 10 μM (ABCC1 (MRP1) [8]): 2.6 ± 1.8%
- Inhibition (% ± SD) ABCC1 (MRP1) 50 μM (ABCC1 (MRP1) [8]): 9.1 ± 3.3%
SMILES: C=CCc1ccc(OC)c(-c2cc(CC=C)ccc2OC)c1 [Compound 12]

SMILES: CCCc1ccc(O)c(-c2cc(CCC)ccc2O)c1 [Compound 14]
- Inhibition (% ± SD) ABCC1 (MRP1) 10 μM (ABCC1 (MRP1) [1]): 5.6 ± 5.5%
- Inhibition (% ± SD) ABCC1 (MRP1) 50 μM (ABCC1 (MRP1) [1]): 16.0 ± 10.7%
- Inhibition (% ± SD) ABCG2 (BCRP) 10 μM (ABCG2 (BCRP) [2]): 1.8 ± 1.7%
- Inhibition (% ± SD) ABCG2 (BCRP) 50 μM (ABCG2 (BCRP) [2]): 19.5 ± 4.5%
- Inhibition (% ± SD) ABCB1 (P-gp) 10 μM (ABCB1 (P-gp) [3]): 0.5 ± 0.9%
- Inhibition (% ± SD) ABCB1 (P-gp) 50 μM (ABCB1 (P-gp) [3]): −6.4 ± 0.3%

SMILES: C=CCc1ccc(O)c(-c2ccc(O)c(CC=C)c2)c1 [honokiol]
- Transport by ABCG2 (substrate) (ABCG2 [10]): substrates of ABCG2

SMILES: C=CCc1ccc(O)c(-c2cc(CC=C)ccc2O)c1 [magnolol]
- Transport by ABCG2 (substrate) (ABCG2 [10]): substrates of ABCG2
